Converted amounts (≈) assume the structure as drawn.
Columns and labels:
[1] = test system: Staphylococcus epidermidis; test: Antibacterial activity against Staphylococcus epidermidis ATCC 14990 after 18 hrs; assay type: functional; settings: ATCC 14990, 18 h
Summary of the method: (§1)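 Broth microdilution in Nutrient Broth No. 2; stocks in ethanol diluted to 0.01–128 µg/ml (triclosan) or 0.25–256 µg/ml (glycosides). Overnight 37 °C NB2 cultures diluted 1 in 10^4 in saline and added to the dilutions. Incubation at 37 °C with agitation, OD read every 15 min; MIC is the lowest concentration preventing any OD rise after 18 h.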

[2] = Antibacterial activity against Salmonella enterica subspecies enterica serotype Dublin OCC 627 after 18 hrs; assay type: functional, Salmonella enterica subsp. enterica serovar Dublin; settings: OCC 627, 18 h; summary of the method: as §1
Klebsiella aerogenes [3] = test: Antibacterial activity against Klebsiella aerogenes NCTC 8167 after 18 hrs; assay type: functional; settings: NCTC 8167, 18 h; summary of the method: as §1
Escherichia coli [4] = test: Antibacterial activity against Escherichia coli ATCC 35218 after 18 hrs; assay type: functional; settings: ATCC 35218, 18 h; summary of the method: as §1
Staphylococcus aureus [5] = test: Antibacterial activity against Staphylococcus aureus ATCC 6538P after 18 hrs; assay type: functional; summary of the method: as §1
Cronobacter sakazakii = test: Antibacterial activity against Cronobacter sakazakii 29544 after 18 hrs; assay type: functional; settings: Cronobacter sakazakii, 29544, 18 h; summary of the method: as §1
Staphylococcus aureus [6] = test: Antibacterial activity against Staphylococcus aureus OCC 106 after 18 hrs; assay type: functional; settings: OCC 106, 18 h; summary of the method: as §1
Hafnia alvei = test: Antibacterial activity against Hafnia alvei 13337 after 18 hrs; assay type: functional; settings: Hafnia alvei, 13337, 18 h; summary of the method: as §1
[7] = Antibacterial activity against Salmonella enterica subspecies enterica serotype Nottingham NCTC 7832 after 18 hrs; assay type: functional, Salmonella enterica subsp. enterica serovar Nottingham; settings: NCTC 7832, 18 h; summary of the method: as §1
[8] = test system: Staphylococcus haemolyticus; test: Antibacterial activity against Staphylococcus haemolyticus OCC 2223 after 18 hrs; assay type: functional; settings: OCC 2223, 18 h
Summary of the method: (§2)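 Broth microdilution in Nutrient Broth No. 2. Ethanol stocks were diluted in broth to 0.01–128 µg/ml for triclosan and 0.25–256 µg/ml for glycosides. Overnight 37°C NB2 cultures were diluted 1 in 10^4 in saline and added to the wells. Plates were incubated at 37°C with OD read every 15 min after agitation. MIC was the lowest concentration giving no OD increase at 18 h.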

Klebsiella aerogenes [9] = test: Antibacterial activity against Enterobacter aerogenes ATCC 13048 after 18 hrs; assay type: functional; settings: ATCC 13048, 18 h; summary of the method: as §1
Enterococcus faecalis [10] = test: Antibacterial activity against Enterococcus faecalis ATCC 33186 after 18 hrs; assay type: functional; settings: ATCC 33186, 18 h; summary of the method: as §1
Streptococcus pneumoniae = test: Antibacterial activity against Streptococcus pneumoniae ATCC 49619 after 18 hrs; assay type: functional; settings: ATCC 49619, 18 h; summary of the method: as §2
Staphylococcus aureus [11] = test: Antibacterial activity against Staphylococcus aureus OCC 104 after 18 hrs; assay type: functional; settings: OCC 104, 18 h; summary of the method: as §1
Escherichia coli [12] = test: Antibacterial activity against Escherichia coli ATCC 25922 after 18 hrs; assay type: functional; settings: ATCC 25922, 18 h; summary of the method: as §1
Staphylococcus aureus [13] = test: Antibacterial activity against Staphylococcus aureus NCTC 13758 after 18 hrs; assay type: functional; settings: NCTC 13758, 18 h; summary of the method: as §1
Klebsiella pneumoniae = test: Antibacterial activity against Klebsiella pneumoniae ATCC 10031 after 18 hrs; assay type: functional; settings: ATCC 10031, 18 h; summary of the method: as §1
Staphylococcus aureus [14] = test: Antibacterial activity against Staphylococcus aureus ATCC 6538 after 18 hrs; assay type: functional; settings: ATCC 6538, 18 h; summary of the method: as §1
Enterococcus faecalis [15] = test: Antibacterial activity against Enterococcus faecalis ATCC 29212 after 18 hrs; assay type: functional; settings: ATCC 29212, 18 h; summary of the method: as §1
[16] = Antibacterial activity against Salmonella enterica subspecies enterica serotype Poona NCTC 4840 after 18 hrs; assay type: functional, Salmonella enterica subsp. enterica serovar Poona; settings: NCTC 4840, 18 h; summary of the method: as §1
[17] = test system: Staphylococcus epidermidis; test: Antibacterial activity against Staphylococcus epidermidis 155 after 18 hrs; assay type: functional; settings: Staphylococcus epidermidis, 155, 18 h; summary of the method: as §1
Bacillus cereus = test: Antibacterial activity against Bacillus cereus ATCC 14579 after 18 hrs; assay type: functional; settings: ATCC 14579, 18 h; summary of the method: as §1
Escherichia hermannii = test: Antibacterial activity against Escherichia hermannii 33650 after 18 hrs; assay type: functional; settings: Atlantibacter hermannii, 33650, 18 h; summary of the method: as §1
Bacillus subtilis = test: Antibacterial activity against Bacillus subtilis NCTC 10073 after 18 hrs; assay type: functional; settings: NCTC 10073, 18 h; summary of the method: as §1
[18] = Antibacterial activity against Salmonella enterica subspecies enterica serotype Infantis OCC 2133 after 18 hrs; assay type: functional, Salmonella enterica subsp. enterica serovar Infantis; settings: OCC 2133, 18 h; summary of the method: as §1
Staphylococcus aureus [19] = test: Antibacterial activity against Staphylococcus aureus ATCC 25923 after 18 hrs; assay type: functional; settings: ATCC 25923, 18 h; summary of the method: as §1
[20] = Antibacterial activity against Salmonella enterica subspecies enterica serotype Arizonae OCC 706 after 18 hrs; assay type: functional, Salmonella enterica subsp. enterica serovar Arizonae; settings: OCC 706, 18 h; summary of the method: as §1
Aeromonas hydrophila = test: Antibacterial activity against Aeromonas hydrophila OCC 778 after 18 hrs; assay type: functional; settings: OCC 778, 18 h; summary of the method: as §1
Serratia marcescens = test: Antibacterial activity against Serratia marcescens OCC 217 after 18 hrs; assay type: functional; settings: OCC 217, 18 h; summary of the method: as §1

Work on `O[C@@H]1[C@@H](Oc2cc(Cl)ccc2Oc2ccc(Cl)cc2Cl)OC[C@@H](O)[C@H]1O` yielded an MIC [1] of 0.5 µg/mL (≈ 1.19 µM), an MIC [2] of 2 to 8 µg/mL (≈ 4.74 to 19 µM) and an MIC (Klebsiella aerogenes [3]) of 4 µg/mL (≈ 9.49 µM). It also gave an MIC (Escherichia coli [4]) of 0.5 to 4 µg/mL (≈ 1.19 to 9.49 µM), an MIC (Staphylococcus aureus [5]) of 0.5 µg/mL (≈ 1.19 µM) and an MIC (Cronobacter sakazakii) of 8 µg/mL (≈ 19 µM). The MIC (Staphylococcus aureus [6]) was 0.5 µg/mL (≈ 1.19 µM), the MIC (Hafnia alvei) was 0.5 µg/mL (≈ 1.19 µM) and the MIC [7] was 2 to 8 µg/mL (≈ 4.74 to 19 µM). The MIC [8] was 0.5 µg/mL (≈ 1.19 µM), the MIC (Klebsiella aerogenes [9]) was 8 µg/mL (≈ 19 µM) and the MIC (Enterococcus faecalis [10]) was 128 µg/mL (≈ 304 µM). The MIC (Streptococcus pneumoniae) was 64 µg/mL (≈ 152 µM), the MIC (Staphylococcus aureus [11]) was 0.5 µg/mL (≈ 1.19 µM) and the MIC (Escherichia coli [12]) was 0.5 to 4 µg/mL (≈ 1.19 to 9.49 µM). It also gave an MIC (Staphylococcus aureus [13]) of 0.5 µg/mL (≈ 1.19 µM), an MIC (Klebsiella pneumoniae) of 0.5 µg/mL (≈ 1.19 µM) and an MIC (Staphylococcus aureus [14]) of 0.5 µg/mL (≈ 1.19 µM). It also gave an MIC (Enterococcus faecalis [15]) of 128 µg/mL (≈ 304 µM), an MIC [16] of 2 to 8 µg/mL (≈ 4.74 to 19 µM) and an MIC [17] of 0.5 µg/mL (≈ 1.19 µM). For the same molecule, the MIC (Bacillus cereus) was 128 µg/mL (≈ 304 µM), the MIC (Escherichia hermannii) was 1 µg/mL (≈ 2.37 µM) and the MIC (Bacillus subtilis) was 32 µg/mL (≈ 75.9 µM). It also gave an MIC [18] of 2 to 8 µg/mL (≈ 4.74 to 19 µM), an MIC (Staphylococcus aureus [19]) of 0.5 µg/mL (≈ 1.19 µM) and an MIC [20] of 2 to 8 µg/mL (≈ 4.74 to 19 µM). For the same molecule, the MIC (Aeromonas hydrophila) was 128 µg/mL (≈ 304 µM) and the MIC (Serratia marcescens) was greater than 256 µg/mL.
